Scp-1 inhibitor = blocks human Scp-1 phosphatase activity | Q9GZU7 | Recombinant Scp1, phosphopeptide, malachite green phosphate absorbance | inhibition, % at 20 µM | hit rate 0.88% among 340,000;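 active = inhibition above about 50% at 20 µM, limit read from the data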;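 note: plate controls were DMSO wells with enzyme for no effect and wells lacking enzyme for full effect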
Target sequence (Q9GZU7 76-261 limits assumed): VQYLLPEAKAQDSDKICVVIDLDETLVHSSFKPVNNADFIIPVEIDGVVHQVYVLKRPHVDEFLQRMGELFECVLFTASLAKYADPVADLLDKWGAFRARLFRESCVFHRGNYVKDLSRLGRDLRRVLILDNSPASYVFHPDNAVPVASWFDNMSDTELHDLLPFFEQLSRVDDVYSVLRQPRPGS
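Material: truncated SCP-1 phosphatase (76-261aa) / Buffer or medium: 50 mM Tris acetate pH 5.5, 0.005% Tween-20, 10 mM MgCl2 / Compound dosing: one concentration, 20 µM, with 1.0% DMSO / Incubation: 45 min room-temperature reaction, 5 min colour, 30 min stabiliser / Detection: colorimetric free-phosphate detection, absorbance 630 nm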
FAS-TE inh = blocks the thioesterase domain of human fatty acid synthase. P49327. recombinant FAS-TE, OMFH fluorogenic substrate, fluorescence endpoint. inhibition, % at 15 µM. hit rate 0.67% among 360,000. AID 602261;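 active = compounds whose normalised, plate-corrected inhibition of enzyme fluorescence in the single-dose primary screen is 50% or more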;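 note: 0% = DMSO with enzyme and 100% = substrate without enzyme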
STEP block = inhibitors of human striatal-enriched phosphatase STEP. P54829. recombinant STEP, OMFP fluorogenic substrate, fluorescence. inhibition, % at 20 µM. hit rate 0.25% among 360,000;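 active = inhibition at 20 µM, scaled per plate between control wells, above about 37%, limit read from the data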;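 note: 0% = DMSO with enzyme and substrate and 100% = substrate only without enzyme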
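Material: STEP (striatal-enriched tyrosine phosphatase) enzyme, cell-free; Compound dosing: 20 µM single dose in 1% DMSO; Technique: fluorescence read at 480 nm ex / 540 nm em; Times: reaction 20 min, ambient temperature; Medium: 50 mM Bis-Tris pH 6.0 with 2.5 mM DTT and 0.005% Tween 20; Also added: OMFP at 25 µM.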
SUMO1-SIM PPI = modulators of human SUMO1-mediated protein-protein interactions | SUMO1 binding to a labelled peptide, TR-FRET, 1 h | inhibition, % at 20 µM | hit rate 0.33% among 360,000 | AID 602429; in the data active = inhibition above about 37%
Target sequence (P63165 whole entry, looked up): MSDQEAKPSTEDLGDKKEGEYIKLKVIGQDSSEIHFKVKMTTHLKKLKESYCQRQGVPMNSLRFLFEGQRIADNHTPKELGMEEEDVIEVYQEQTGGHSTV
LMPTP inh = blocks human LMPTP phosphatase | P24666 | inhibition, % at 20 µM | hit rate 0.22% among 360,000 | recombinant LMPTP-A, OMFP fluorogenic substrate, fluorescence intensity;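 active = compounds that cut the enzyme signal by at least half of the control window in the single-dose screen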;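 note: plate controls were DMSO wells with enzyme plus substrate for no effect and substrate without enzyme for full effect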
Target sequence (P24666 whole entry, looked up): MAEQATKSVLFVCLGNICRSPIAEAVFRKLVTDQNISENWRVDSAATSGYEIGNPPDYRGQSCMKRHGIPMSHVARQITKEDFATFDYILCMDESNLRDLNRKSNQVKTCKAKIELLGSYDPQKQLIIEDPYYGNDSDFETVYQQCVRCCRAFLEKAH
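Test system – LMPTP-A phosphatase enzyme · Quantity – 0.625 nM LMPTP-A final · Reagent – OMFP substrate, 400 µM final · Dosing – one test concentration per compound, 20 µM, with 3% DMSO overall · Timing – 50 min enzyme reaction at room temperature, protected from light · Detection – fluorescence intensity · Controls – substrate-only low control, DMSO enzyme-plus-substrate high control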
Scp-1 conf = Scp-1 (human) inhibition, single-dose confirmed; hit rate 61% among 2,500; inhibition, % at 20 µM; recombinant SCP-1 catalytic domain, phosphate release, malachite green absorbance; shares compounds with Scp-1 inhibitor; AID 540281;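 note: plate controls were DMSO with enzyme for no effect and buffer wells lacking enzyme for full effect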
Scp-1 MG ctr = interferes with malachite green readout, flagging false Scp-1 hits; 2,500 tested, under 10 active; AID 540313; Colorimetric interference counterscreen, malachite green absorbance 630 nm; apparent inhibition (interference), % at 20 µM; shares compounds with Scp-1 inhibitor;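 note: compounds added after enzyme reaction finished so only phosphate colour detection is probed; plate controls were DMSO wells with completed Scp-1 reaction for no effect and substrate wells lacking enzyme for full effect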
Scp-1 Tm shift = binds human Scp-1, shifting its melting temperature; shares compounds with Scp-1 inhibitor; Recombinant SCP1, Sypro Orange thermal shift Tm; thermal shift relative to vanadate control, % at 40 µM; hit rate 25% among 1,500; AID 540329;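 active = substances whose mean melting-temperature shift, as a percentage of the reference inhibitor's shift, reaches about 5.3%, limit read from the data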;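 note: 0% = Tm of DMSO wells and 100% = Tm with sodium orthovanadate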
* = called active by the depositor; nt = no result shown. Hits are enriched below; roughly 1.9% of the tested compounds scored in any of these assays.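 Rule for the calls, unless noted: active = inhibition of at least 30% at 20 µM; inactive = the rest.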

SMILES | Scp-1 inhibitor | FAS-TE inh | STEP block | SUMO1-SIM PPI | LMPTP inh | Scp-1 conf | Scp-1 MG ctr | others
CCOc1ccc(NC(=O)C2CCCN2C(=O)Oc2ccccc2)cc1 (configuration not stated) | 54* | -4 | -1 | 3 | -1 | 20 | -8
CN(/N=C/c1cccnc1)c1cnn(-c2ccc(F)c(Cl)c2)c(=O)c1Cl | 75* | -7 | 1 | -4 | 0 | 39* | -8 | Scp-1 Tm shift=-20
CC(=O)C[C@H](O)CC(=O)[C@H]1OC(=O)CCCCCCc2ccccc21 | -5 | -6 | -2 | -2 | -1 | nt | nt
CC(=O)Nc1ccc2c(c1)C(C)(C)C(C)N2C (configuration not stated) | 82* | nt | nt | nt | nt | -6 | -11
C=C(C)C(=O)Nc1cccc(C2=NOC3(C2)C[C@@H](C(N)=O)N(C(=O)C2(C)CC2)C3)c1 (some centres not stated) | 75* | -10 | 13 | 91* | 0 | 60* | -16 | Scp-1 Tm shift=-5
CC(=O)Nc1ccc(S(=O)(=O)NCCC(=O)OCc2ccc([N+](=O)[O-])cc2)cc1 | -7 | 2 | -3 | -27 | 1 | nt | nt
O=C1CNC(=O)/C1=C\N1CCN(C(c2ccccc2)c2ccccc2)CC1 | 55* | -1 | 2 | 0 | -3 | -16 | -9
Cc1ccnc(NS(=O)(=O)c2ccc(N3C(=O)c4c(Cl)c(Cl)c(Cl)c(Cl)c4C3=O)cc2)n1 | 67* | -10 | 17 | 29 | 0 | 27 | -14
CCCc1cc(=O)oc2cc(OCC(=O)NCc3cccs3)ccc12 | -4 | -5 | -2 | -4 | 2 | nt | nt
O=C(COC(=O)c1ccc([N+](=O)[O-])s1)Nc1ccccc1 | -10 | 13 | 1 | 22 | -2 | nt | nt
COc1cccc(C(=O)NN2CC(O)=C(c3nc(C)cs3)C2=N)c1 | -2 | -3 | -2 | 4 | 1 | nt | nt
COc1cc(/C=N\NC(=O)c2ccc(-c3ccccc3)cc2)ccc1OCC(N)=O | 5 | -10 | 36 | 0 | 1 | nt | nt
N/C(=N\OC(=O)c1ccc(OCC(F)(F)F)nc1)c1ccc(Cl)cc1 | -10 | -1 | 1 | 8 | -2 | nt | nt
CCOc1ccc(C(=S)N2CCCC2)cc1 | -5 | 0 | -2 | 0 | -3 | nt | nt
O=C(N/N=C/c1ccc(OCCCF)cc1)c1ccc(C(F)(F)F)cc1 | 93* | -2 | 25 | 2 | 30 | 64* | -19 | Scp-1 Tm shift=-13
Cc1cc(C)cc(OCCn2nnc3ccccc32)c1 | 62* | 6 | -1 | 4 | 1 | -13 | -16
O=C(CCN1C(=O)/C(=C/c2ccc(Cl)cc2)SC1=S)Nc1cccc(C(=O)O)c1 | 89* | 14 | 10 | -7 | 1 | 66* | -3 | Scp-1 Tm shift=9.7*
COc1ccc(-c2ccc3oc(-c4ccc(OC)cc4)c(C#CC4(O)CCCCC4)c3c2)cc1 | 73* | 38 | 0 | 7 | 5 | 42* | -26 | Scp-1 Tm shift=-2
O=c1nc2cccc3c2=c(/c1=C(\O)c1ccccc1)c1ccccc1c3=O | 72* | -1 | 4 | 5 | 8 | 58* | -20 | Scp-1 Tm shift=3
CCCC(=O)OCCNc1cc(SCc2ccco2)c2nonc2c1[N+](=O)[O-] | 2 | 25 | 6 | 24 | 8 | nt | nt
CC(C)(C)NC(=O)C1C(c2ccccc2)=Nc2ccccc2N1C(=O)c1ccc(C(F)(F)F)cc1 (configuration not stated) | nt | nt | nt | -1 | 2 | nt | nt
OCC[C@@H]1C[C@H](O)[C@@H](O)[C@]2(OCc3ccc(CO)cc32)O1 | nt | -9 | -2 | 3 | -2 | nt | nt
Cc1cc(NC(=O)CSCC(=O)Nc2nc3ccccc3s2)no1 | -2 | -6 | -1 | 5 | 0 | nt | nt
Cc1ccc(S(=O)(=O)N(C)C)cc1NC(=O)Nc1ccccc1 | -13 | 2 | 1 | -1 | 0 | nt | nt
CCOC(=O)[C@]12CCC=C1N(Cc1cccc3ccccc13)C(=O)[C@H](CC(=O)NCC1CCCCC1)C2 | nt | 14 | nt | 3 | 4 | nt | nt
SMILES | Scp-1 inhibitor | FAS-TE inh | STEP block | SUMO1-SIM PPI | LMPTP inh | Scp-1 conf | Scp-1 MG ctr | others
O=C1CCC(CCC(=O)N2CCCC(C(=O)c3cccc(C(F)(F)F)c3)C2)=NN1 (configuration not stated) | -8 | -7 | 1 | 3 | 0 | -9 | -4
O=C(C1COc2ccccc2O1)N1CCN(c2ccc(C(F)(F)F)cn2)CC1 (configuration not stated) | 87* | 20 | -2 | -1 | 1 | -12 | -19
CN(C(=O)CCN1C(=O)/C(=C/c2ccccc2)SC1=S)C1CCS(=O)(=O)C1 (configuration not stated) | 76* | -2 | 14 | 80* | 15 | 19 | 0
COc1ccccc1CNC(=O)COC(=O)c1cnccn1 | 43 | -2 | 2 | -1 | -1 | nt | nt
COc1ccccc1-n1cnc2c(c1=O)c1nc3ccccc3nc1n2-c1ccc(C)c(C)c1 | 96* | 12 | 17 | 1 | 7 | 67* | -6 | Scp-1 Tm shift=-8
CCOC(=O)c1cc(C#N)c(SCC(N)=O)[nH]c1=O | 15 | -8 | 0 | 7 | 11 | nt | nt
O=C(N/N=C/c1ccc(OC(=O)c2cccs2)cc1)c1ccc(F)cc1 | 70* | -8 | 14 | -3 | 28 | 64* | -15 | Scp-1 Tm shift=-29
CC(=O)c1ccc(N2CCN(C(=O)CCCc3nc4ccccc4s3)CC2)cc1 | -2 | -1 | -1 | -1 | -1 | nt | nt
Cn1c(NCCCO)nc2c1c(=O)n(Cc1ccccc1F)c(=O)n2C | -2 | -9 | -4 | 6 | 0 | nt | nt
COc1ccc2nc3n(c(=O)c2c1)-c1cc2ccccc2cc1C(=O)NC3Cc1ccc(O)cc1 (configuration not stated) | nt | 24 | 1 | -6 | 3 | nt | nt
COc1cccc(CNc2nc3cc(-c4ccsc4)sc3c(=O)n2C)c1OC | nt | 17 | 2 | -9 | 3 | nt | nt
Cn1c(NC(=O)COc2ccccc2)cc(=O)n(C)c1=O | 9 | -4 | 2 | 3 | 0 | -13 | -17
COc1ccc(/C=N/Nc2ccc(C(=O)O)cc2)cc1Br | -2 | 0 | 0 | -8 | 1 | nt | nt
Cc1nc(CC(=O)N/N=C/c2ccc(OCC(=O)O)cc2)cs1 | 24 | -5 | -1 | -1 | 1 | nt | nt

Screening data deposited in PubChem by Sanford-Burnham Center for Chemical Genomics.
